Among the data in ChEMBL document CHEMBL1811814, “Synthesis and evaluation of indole, pyrazole, chromone and pyrimidine based conjugates for tumor growth inhibitory activities--development of highly efficacious cytotoxic agents” (Eur J Med Chem, 2010) are Activity and MTD values, retold here.

Assay type in all cases: organism-based
Series [1] has as its system Mus musculus. The experiment in a line: Toxicity in mouse assessed as mouse survival at 100 mg/kg, ip qd on day 19. The conditions noted are these: in vivo. Also noted: dose 100 mg/kg, route intraperitoneal. Summed up:
(§1)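 Female athymic nude mice were given intraperitoneal injections of 400, 200 or 100 mg/kg, one mouse per dose level. Body weight loss was monitored, and survival was recorded after 19 days.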

The test system of series [2] is Mus musculus. Kind of series: Toxicity in mouse assessed as mouse survival at 200 mg/kg, ip qd on day 19. Details: dose 200 mg/kg, route intraperitoneal. The settings on record: in vivo. Summed up:
as §1

Series [3] has as its system Mus musculus. The experiment in a line: Toxicity in mouse assessed as mouse survival at 400 mg/kg, ip qd on day 19. Also noted: dose 400 mg/kg, route intraperitoneal. The conditions noted are these: in vivo. The method, boiled down: as §1
For series [4], the system named is Mus musculus. Kind of series: Toxicity in mouse assessed as mouse survival at 50 mg/kg, ip qd on day 19. Also noted: dose 50 mg/kg, route intraperitoneal. The conditions noted are these: in vivo.
For series [5], the system named is Mus musculus. Kind of series: Toxicity in mouse assessed as mouse survival at 25 mg/kg, ip qd on day 19. Details: dose 25 mg/kg, route intraperitoneal. The settings on record: in vivo.
Series [6] can be described thus: Toxicity in mouse assessed as mouse survival administered intraperitoneally once daily measured after 19 days. The settings on record: in vivo, ip. Summed up: as §1

Regarding `O=C1NC(=O)C(=Cc2cn(Cc3ccccc3)c3ccccc23)C(=O)N1`, the Activity entry is reported as “Toxic” in the series on Mus musculus [1]; “Toxic” with Mus musculus [2]; “Toxic” in the series on Mus musculus [3]; “Non-toxic” in the series on Mus musculus [4]; “Non-toxic” in the series on Mus musculus [5]. Moreover, the MTD at 456 h in series [6] came to 50 mg/kg.

In the case of `CN1C(=O)C(=Cc2cn(Cc3ccccc3)c3ccccc23)C(=O)N(C)C1=O`, the Activity result in the series on Mus musculus [1], with Mus musculus [2] and with Mus musculus [3] was “Non-toxic” in each case. Besides, in series [6], the MTD at 456 h was 400 mg/kg.
